procasp7 counter = counter-screen: procaspase-7 (human) activation. 330,000 tested, 0.093% active. activation, % at 8.5 µM. AID 463210. P55210. recombinant procaspase-7, Ac-DEVD-pNA absorbance 405 nm; D23A/D198A/D206A triple mutant, cannot self-cleave; scale: DMSO 0, 5 µM enzyme 100;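 active = percent activation above the screen-wide mean plus 3 SD, cut at about 25% in these data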
Target sequence (P55210 whole entry D23A/D198A/D206A): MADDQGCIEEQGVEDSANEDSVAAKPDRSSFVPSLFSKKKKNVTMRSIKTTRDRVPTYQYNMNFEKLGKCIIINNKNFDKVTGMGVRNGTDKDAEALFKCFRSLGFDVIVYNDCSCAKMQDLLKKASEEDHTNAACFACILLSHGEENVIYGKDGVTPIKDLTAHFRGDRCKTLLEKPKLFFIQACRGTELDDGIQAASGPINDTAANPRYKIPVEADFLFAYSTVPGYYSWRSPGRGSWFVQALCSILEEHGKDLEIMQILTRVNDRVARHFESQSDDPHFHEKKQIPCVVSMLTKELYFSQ
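Assay system: Uncleavable procaspase-7 mutant enzyme / Input: 2 µM procaspase-7 mutant as dispensed / Dosing: single nominal 8.5 µM compound dose, 0.8% DMSO final / Timing: 1 h enzyme–compound preincubation and 2 h substrate reaction, both 25 °C / Detection: p-Nitroaniline absorbance at 405 nm, read at 0 and 120 min / Replication: singlicate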
Calb FLC = affects C. albicans growth with fluconazole | C. albicans CaCi-2 + fluconazole, Alamar Blue growth, 48 h | AID 1979 | 300,000 tested, 0.57% active | growth inhibition, % (concentration not given with the values);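 active = growth inhibition above about 58% in most replicates, limit read from the data, passing the limit was not always enough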;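 note: all wells also contain fluconazole at 8 µg/ml as a sub-toxic cotreatment; 0% = median of DMSO wells and 100% = median of geldanamycin control wells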
FXN GAA850 act = activators of GAA850 frataxin (FXN) promoter; 360,000 tested, 0.56% active; HEK293 lucGAA850 FXN promoter luciferase reporter, 24 h; percent of 10 µM SAHA response; activation, % at 6 µM;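 active = activation above the average of all compounds screened plus 3 SD, cutoff fixed separately per campaign, cut at about 7.5% in these data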;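 note: 0% = DMSO wells and 100% = 10 µM SAHA wells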
procasp3 activ = activators of human procaspase-3; 330,000 tested, 0.11% active; recombinant procaspase-3 D3A, Ac-DEVD-pNA absorbance 405 nm; activation, % at 8.5 µM; P42574; AID 463141;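 active = activation above the mean of all tested compounds plus 3 SD, cut at about 21% in these data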;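 note: 0% = DMSO alone and 100% = DMSO wells spiked with extra 5 µM PC-3 D3A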
Target sequence (P42574 whole entry D9A/D28A/D175A): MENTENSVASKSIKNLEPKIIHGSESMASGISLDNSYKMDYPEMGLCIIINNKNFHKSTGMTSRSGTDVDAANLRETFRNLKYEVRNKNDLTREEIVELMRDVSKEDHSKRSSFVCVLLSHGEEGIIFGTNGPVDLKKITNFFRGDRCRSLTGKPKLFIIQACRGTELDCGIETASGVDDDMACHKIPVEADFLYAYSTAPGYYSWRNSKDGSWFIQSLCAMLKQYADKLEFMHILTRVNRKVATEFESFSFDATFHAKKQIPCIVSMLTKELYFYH
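Assay system – Procaspase-3 D3A mutant, all three cleavage aspartates alanine · Controls – DMSO-only low control, 5 µM PC-3 D3A high control · Schedule – 1 h compound preincubation, 2 h substrate hydrolysis at 25 °C · Signal – 405 nm absorbance of p-nitroaniline, reads at 0 and 120 min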
Neddylation inh = cullin neddylation inhibition; AID 651699; 360,000 tested, 0.58% active; P61081+Q13564; inhibition, % at 25 µM; TR-FRET cullin neddylation, biochemical; in the data active = inhibition above about 36%
HIF act = HIF pathway transcriptional activation | U2OS HRE-luciferase reporter, luminescence; normalized: DMSO 0%, desferrioxamine 100% | activation, % at 7.5 µM (by protocol) | 300,000 tested, 0.32% active;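 active = mean activation of at least 10% of the iron chelator positive control signal, with at least half of replicates also reaching 10%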
Starred values were filed as active, the others as inactive; ? = inconclusive; . = no result shown. Rows were chosen to be rich in hits. Some 1.9% of all compounds tested hit in one or more screens of this group.

SMILES	procasp7 counter	Calb FLC	FXN GAA850 act	procasp3 activ	Neddylation inh	HIF act
O=C(Nc1ncccc1O)c1ccc2ccccc2c1	-5	-7	0	4	-14	0
Cc1noc2ncnc(Sc3ccc(Cl)cc3)c12	1	86*	0	-12	-27	1
COc1ccc([C@H]2C[C@@H](O)[C@H](n3cc(COC(=O)c4ccccc4)nn3)CN2CC2CCCCC2)cc1	.	.	2	.	-3	.
Cc1ccc(N=Cc2cc(Cc3ccccc3Cl)cc([N+](=O)[O-])c2O)c(O)c1	-28	109*	3	-1	-35	0
CCOc1ccc(/C=C/C2=CC(C)(C)NC(=S)N2)cc1	-5	110*	0	9	-3	0
O=C(CCCCn1ccc(=O)[nH]c1=O)Nc1ccc(O)c(C(=O)O)c1	.	.	-1	.	39*	.
O=C(NCCc1ccccc1)c1cc2sccc2n1Cc1ccccc1	6	-3	-1	-9	-21	75*
COc1cccc2cc(-c3cc(=O)oc4ccc(OCC(C)=O)cc34)oc12	-12	3	-3	-12	5	1
COc1cccc2sc(Nc3nnc(-c4ccc(F)cc4)o3)nc12	7	117*	0	3	.	1
Cc1cnc(C(=O)N2CCCC(N3CCN(c4cccc(C(F)(F)F)c4)CC3)C2)cn1 (stereo not drawn)	2	13	-1	1	5	1
CC(=O)Nc1ccc(NC(=O)CSc2nc3ccccc3nc2N2CCCCC2)cc1	0	18	0	-5	-14	0
CCc1cnccc1CCC(=O)Nc1ccccc1C	10	-7	-1	0	-8	430*
C=CCN(c1ccccc1)S(=O)(=O)c1cccc(C(=O)NCc2ccco2)c1	-4	.	-1	0	6	.
COc1ccc(/C=N/NC(=O)c2cc(-c3ccccc3OC)nc3ccccc23)cc1COC(C)=O	6	-3	-3	1	39*	0
CC(OC(=O)c1oc2ccccc2c1COc1ccccc1)C(N)=O (stereo not drawn)	14	109*	0	-4	-10	0
CC1c2ccccc2N(NC(=O)Cc2ccccc2)C1C (stereo not drawn)	8	-2	-1	-9	-6	0
O=C(CN(c1ccc(Br)cc1)S(=O)(=O)c1ccc(Cl)c([N+](=O)[O-])c1)NCC1CCCO1 (stereo not drawn)	.	.	-3	.	-1	.
O=C1CCCC2=C1C(Cc1ccccc1)C1=C(CCCC1=O)O2	-5	2	0	-11	-1	351*
Cc1cc(-c2ccccc2)[nH]c(=O)c1C#N	1	41	0	2	50*	0
COC(=O)c1ccccc1NC(=O)N1CCN(c2ccccc2F)CC1	1	21	2	-7	13	0
CCC(=O)NC(c1ccc(OC)cc1)c1cc(Cl)c2cccnc2c1O (stereo not drawn)	-4	104*	-2	0	11	23*
CC1(Cc2cc(Cl)ccc2C(F)(F)F)C(=O)Nc2cc(-c3ccccc3Cl)ccc21 (stereo not drawn)	.	.	-2	.	-1	.
Cc1cc(/C=N/NC(N)=S)c(C)n1-c1cccc(Cl)c1	-14	104*	0	2	11	0
COc1cccc(/C=N/NC(=O)c2c(C)nc3ccc(Br)cn23)c1O	-16	109*	-11	-16	15	32*
COc1ccc(NC(=O)c2oc3ccccc3c2NC(=O)C2CCCO2)cc1OC (stereo not drawn)	10	-5	3	-3	-11	2
SMILES	procasp7 counter	Calb FLC	FXN GAA850 act	procasp3 activ	Neddylation inh	HIF act
Cc1cc(=O)[nH]c(N/N=C/c2ccc(Cl)cc2Cl)n1	-9	-3	1	7	16	0
COc1ccc(CNC(=O)CCNS(=O)(=O)c2ccc(NC(C)=O)cc2)cc1OC	7	.	0	1	-23	.
CCCCCCc1c(C)nc(-n2[nH]c(C)c(CCO)c2=O)[nH]c1=O	2	93*	1	4	0	-1
CCCCCCN1C[C@H](n2cc(C3CC3)nn2)[C@@H](O)C[C@@H]1c1ccc(OC)cc1	.	.	0	.	0	.
CCNC(=S)NNC(=O)c1cc(-c2ccc(OC)cc2)nc2ccccc12	-7	99*	4	4	38	-1
COC1=C/C(=C/c2c(O)c(C#N)c3ccccn23)C=CC1=O	0	5	5	-4	39*	1
Cc1ccc(S(=O)(=O)N2CCN(C(=O)c3ccccc3Cc3ccccc3)CC2)c(C)c1	-4	-9	-4	0	6	-1
Cc1nc(NS(=O)(=O)c2cccs2)c2c3c(sc2n1)CCC3	8	?	-2	7	0	0
C/C(=N\OCc1ccccc1C#N)c1cc2ccccc2o1	6	-1	2	-1	7	2
COc1cccc(CNC(=O)COC(=O)c2ccc(N3CCCC3=O)cc2)c1	.	.	0	.	8	.
CC(=O)Nc1ccc(NC(=O)CSc2cn(CC(=O)N3CCOCC3)c3ccccc23)cc1	-1	13	0	-3	4	0
Cn1nc([N+](=O)[O-])nc1S(C)(=O)=O	.	0	18*	.	-15	0
Cc1noc(C)c1NC(=O)Nc1ccc2c(c1)C(=O)N([C@H](C)CO)C[C@H](C)[C@@H](CN(C)C(=O)Nc1c(C)noc1C)O2	-2	.	1	-8	-24	.
CCN(CC)C(=O)CSc1nnc(-c2ccc(S(=O)(=O)N3CCOCC3)cc2)n1C	7	-12	0	2	30	0
COc1ccc(N2C(=NC(=O)CCC3CCCC3)SC3CS(=O)(=O)CC32)cc1 (stereo not drawn)	1	3	-1	7	-103	71*
CC1(C(=O)NS(=O)(=O)c2ccc(Cl)cc2)CCN1C(=O)Cc1cccs1 (stereo not drawn)	.	.	2	.	-1	.
CCCC1OC(c2cc3c(cc2Cl)OCO3)OCC1CC (stereo not drawn)	.	.	0	.	-1	.
CC(=O)Nc1ccccc1/C=C/c1ccc2c(C)cc(C)c(O)c2n1	2	109*	1	-1	0	0
Cc1cccc(NC(=O)COC(=O)CN2C(=O)c3ccccc3C2=O)c1C	.	.	-1	.	-10	.
CCNC(=S)NNC(=O)c1cc(-c2cccc(OCC)c2)nc2ccccc12	-1	13	2	0	0	1
O=C(CNC(=O)c1ccccc1Br)N/N=C/c1cc(Br)ccc1O	-8	-4	-4	-13	15	21*
COc1ccccc1C(C[N+](=O)[O-])c1c(N)n(C)c(=O)n(C)c1=O (stereo not drawn)	1	39*	-2	5	2	0
COc1ccc(/C=C/c2nc(-c3ccccc3O)n(-c3ccccc3)n2)cc1	-4	2	5	-4	-49	1
O=C(N/N=C(\c1ccccc1)c1cccnc1)c1cccc(F)c1	1	-5	2	3	-12	89*
N#Cc1c(Cl)nsc1NC(=O)c1ccccc1	12	106*	-1	14	-26	1
